Test results from ChEMBL document CHEMBL1143669, “Triterpene acids from Poria cocos and their anti-tumor-promoting effects” (2007).
The source made the active and inactive calls. No cut-off for these calls is given here.

Tests used:
Human gammaherpesvirus 4 [1] = test: Effect on TPA-induced Epstein-Barr virus early antigen activation in Raji cells at 500 mol ratio/32 pmol TPA relative to control
Human gammaherpesvirus 4 [2] = test: Effect on TPA-induced Epstein-Barr virus early antigen activation in Raji cells at 1000 mol ratio/32 pmol TPA relative to control
Human gammaherpesvirus 4 [3] = test: Inhibition of TPA-induced Epstein-Barr virus early antigen activation in Raji cells at 100 mol ratio/32 pmol TPA relative to control; values are per cent of control
Human gammaherpesvirus 4 [4] = test: Inhibition of TPA-induced Epstein-Barr virus early antigen activation in Raji cells at 10 mol ratio/32 pmol TPA relative to control; values are per cent of control
Raji = test: Cell viability of Raji cells; assay type: functional, Homo sapiens
Method in brief: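 Raji cells were exposed to test compound at 32 nmol, a 1000:1 mol ratio to TPA, and cell viability (%) was scored in the EBV-EA activation system.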

Mus musculus = test: Inhibition of DMBA initiated TPA-induced skin tumor promotion in mouse at 85 nmol after 20 weeks by in vivo two-stage carcinogenesis test; assay type: functional, organism-based

| SMILES | Activity (Human gammaherpesvirus 4 [1]) | Activity (Human gammaherpesvirus 4 [2]) | EBV-EA activation (% of control) (Human gammaherpesvirus 4 [3]) | EBV-EA activation (% of control) (Human gammaherpesvirus 4 [4]) | Activity (Raji) | Activity (Mus musculus) |
| --- | --- | --- | --- | --- | --- | --- |
| C=C(CCC(C(=O)O)[C@H]1[C@H](O)C[C@@]2(C)[C@]34C=C[C@@]5(OO3)C(C)(C)[C@@H](O)CC[C@]5(C)C4=CC[C@]12C)C(C)C (some centres not stated) | 17.4% | 0% | 57.8% | 83.6% | 60% | – |
| C=C(CCC(C(=O)O)[C@H]1CC[C@@]2(C)C3=CC[C@H]4C(C)(C)C(=O)CC[C@]4(C)C3=CC[C@]12C)C(C)C (some centres not stated) [DEHYDROEBURICONIC ACID] | 43.9% | 9.5% | 79.5% | 100% | 70% | – |
| C=C(CC[C@@H](C(=O)O)[C@H]1CC[C@@]2(C)C3=CC[C@@H](C(=C)C)[C@](C)(CCC(=O)O)C3=CC[C@]12C)C(C)C [PORICOIC ACID C] | 21.1% | 0% | 67.2% | 91.7% | 70% | Active |
| C=C(CC[C@@H](C(=O)O)[C@H]1[C@H](O)C[C@@]2(C)C3=C(CC[C@]12C)[C@@]1(C)CC[C@H](OC(C)=O)C(C)(C)[C@@H]1CC3)C(C)C [PACHYMIC ACID] | 24.7% | 0% | 71.6% | 96.5% | 70% | – |
| CC(C)=CCCC(C(=O)O)[C@H]1CC[C@@]2(C)C3=CC[C@H]4C(C)(C)[C@@H](O)CC[C@]4(C)C3=CC[C@]12C (some centres not stated) | 45.3% | 9.2% | 79.1% | 100% | 70% | – |
| C=C(CCC(C(=O)O)[C@H]1CC[C@@]2(C)C3=CC[C@@H](C(=C)C)[C@](C)(CCC(=O)OC)C3=CC[C@]12C)C(C)C (some centres not stated) [PORICOIC ACID CM] | 37.2% | 0% | 63.4% | 87.6% | 70% | – |
| C=C(CC[C@@H](C(=O)O)[C@H]1CC[C@@]2(C)C3=CC[C@H]4C(C)(C)[C@@H](O)CC[C@]4(C)C3=CC[C@]12C)C(C)C [DEHYDROEBURICOIC ACID] | 45.1% | 8.7% | 74.9% | 100% | 70% | – |
| C=C(C)[C@@H]1CC=C2C(=CC[C@]3(C)[C@@H]([C@@H](CCC(=C)C(C)(C)O)C(=O)O)[C@H](O)C[C@@]23C)[C@@]1(C)CCC(=O)OC [PORICOIC ACID DM] | 18.1% | 0% | 59% | 86.3% | 70% | – |
| C=C(CCC(C(=O)O)[C@H]1[C@H](O)[C@H](O)[C@@]2(C)C3=CC[C@H]4C(C)(C)[C@@H](O)CC[C@]4(C)C3=CC[C@]12C)C(C)C (some centres not stated) | 22.5% | 0% | 70% | 91% | 70% | – |
| C=C(C)[C@@H]1CCC2=C(CC[C@]3(C)[C@@H](C(CCC(=C)C(C)(C)O)C(=O)O)[C@H](O)C[C@@]23C)[C@@]1(C)CCC(=O)O (some centres not stated) [25-HYDROXYPORICOIC ACID H] | 16.7% | 0% | 57.5% | 82.8% | 70% | – |
| C=C(CC[C@@H](C(=O)O)[C@H]1[C@H](O)C[C@@]2(C)C3=CC[C@@H](C(=C)C)[C@](C)(CCC(=O)OC)C3=CC[C@]12C)C(C)C [PORICOIC ACID AM] | 9.6% | 0% | 57.8% | 81.8% | 70% | – |
| CC1=C(/C=C/C(C)=C/C=C/C(C)=C/C=C/C=C(C)/C=C/C=C(C)/C=C/C2=C(C)CCCC2(C)C)C(C)(C)CCC1 [BETA CAROTENE] | 34.2% | 8.6% | 82.1% | 100% | 70% | – |
| C=C(CCC(C(=O)O)[C@H]1[C@H](O)C[C@@]2(C)C3=CC[C@H]4C(C)(C)[C@@H](OC(C)=O)CC[C@]4(C)C3=CC[C@]12C)C(C)C (some centres not stated) [DEHYDROPACHYMIC ACID] | 28.1% | 0% | 72.4% | 95.1% | 70% | – |
| C=C(C)[C@@H]1CC=C2C(=CC[C@]3(C)[C@@H](C(CCC=C(C)C)C(=O)O)CC[C@@]23C)[C@@]1(C)CCC(=O)O (some centres not stated) [16-DEOXYPORICOIC ACID B] | 19.3% | 0% | 65% | 90% | 70% | Active |
| C=C(CCC(C(=O)O)[C@H]1[C@H](O)C[C@@]2(C)C3=CC[C@H]4C(C)(C)C(=O)CC[C@]4(C)C3=CC[C@]12C)C(C)(C)O (some centres not stated) | 39.5% | 0% | 65.3% | 91.7% | 70% | – |
| C=C(CC[C@@H](C(=O)O)[C@H]1CC[C@@]2(C)C3=C(CC[C@]12C)[C@@]1(C)CC[C@H](O)C(C)(C)[C@@H]1CC3)C(C)C [EBURICOIC ACID] | 45.8% | 9.1% | 75.3% | 100% | 70% | – |
| CC(C)=CCCC(C(=O)O)[C@H]1CC[C@@]2(C)C3=CC[C@H]4C(C)(C)C(=O)CC[C@]4(C)C3=CC[C@]12C (some centres not stated) [DEHYDROTRAMETENONIC ACID] | 30.1% | 0% | 71% | 94.2% | 70% | – |
| C=C(C)[C@@H]1CC=C2C(=CC[C@]3(C)[C@@H](C(CCC(=C)C(C)(C)O)C(=O)O)[C@H](O)C[C@@]23C)[C@@]1(C)CCC(=O)O (some centres not stated) [PORICOIC ACID D] | 15.3% | 0% | 56.1% | 81.5% | 70% | – |
